What all share (type): functional
Assay [1] has as its system Staphylococcus epidermidis. The assay can be described thus: Antimicrobial activity against Staphylococcus epidermidis after 24 hrs by broth microdilution method. In a few lines: (§1)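 Broth microdilution following NCCLS M7-A4; ATCC strains and clinical isolates from a provincial hospital.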
Assay [2] deals with Streptococcus pyogenes. The assay can be described thus: Antimicrobial activity against Streptococcus pyogenes 1308007P after 24 hrs by broth microdilution method. In a few lines:
as §1
Background: In broth dilution the organism is exposed to a series of concentrations in liquid medium.

Assay [3] concerns Escherichia coli. The assay can be described thus: Antimicrobial activity against Escherichia coli isolate 3 after 24 hrs by broth microdilution method. Particulars: isolate 3, 24 h. In a few lines:
as §1

Assay [4] deals with Escherichia coli. The assay can be described thus: Antimicrobial activity against Escherichia coli isolate 1 after 24 hrs by broth microdilution method. Particulars: isolate 1, 24 h. In a few lines:
as §1

Assay [5] has as its system Haemophilus influenzae. Briefly: Antimicrobial activity against Haemophilus influenzae H128 after 24 hrs by broth microdilution method. Particulars: H128, 24 h. The procedure, abridged: as §1
Assay [6] has as its system Streptococcus pneumoniae. The assay can be described thus: Antimicrobial activity against Streptococcus pneumoniae N1387 after 24 hrs by broth microdilution method. The following applies: N1387, 24 h. The procedure, abridged: as §1
Assay [7] concerns Staphylococcus aureus. Briefly: Antimicrobial activity against Staphylococcus aureus WCUH29 after 24 hrs by broth microdilution method. Particulars: WCUH29, 24 h. In a few lines: as §1
Assay [8] relates to Haemophilus influenzae. The assay can be described thus: Antimicrobial activity against AcrA-deficient Haemophilus influenzae H128 after 24 hrs by broth microdilution method. Particulars: H128, 24 h. In a few lines: as §1
Assay [9] has as its system Escherichia coli. The assay can be described thus: Antimicrobial activity against Escherichia coli isolate 2 after 24 hrs by broth microdilution method. The following applies: isolate 2, 24 h. In a few lines: as §1
The test system of assay [10] is Staphylococcus aureus. The assay can be described thus: Antimicrobial activity against Staphylococcus aureus after 24 hrs by broth microdilution method. In a few lines:
as §1

Assay [11] has as its system Haemophilus influenzae. The assay can be described thus: Antimicrobial activity against Haemophilus influenzae Q1 after 24 hrs by broth microdilution method. The following applies: Q1, 24 h. In a few lines: as §1
In assay [12] the test system is Staphylococcus aureus. The assay can be described thus: Antimicrobial activity against methicillin-resistant Staphylococcus aureus after 24 hrs by broth microdilution method. In a few lines:
(§2)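 Broth microdilution following NCCLS M7-A4, using ATCC strains and clinical isolates from a provincial hospital.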

The subject of a further assay is Moraxella catarrhalis. The assay can be described thus: Antimicrobial activity against Moraxella catarrhalis 1502 after 24 hrs by broth microdilution method. Particulars: Moraxella catarrhalis, 1502, 24 h. The procedure, abridged:
as §1

The subject of a further assay is Enterococcus faecalis. Briefly: Antimicrobial activity against Enterococcus faecalis Isolate 1 after 24 hrs by broth microdilution method. Particulars: Isolate 1, 24 h. The procedure, abridged: as §1
For assay [13], the system named is Staphylococcus aureus. The assay can be described thus: Antimicrobial activity against Staphylococcus aureus OXFORD after 24 hrs by broth microdilution method. The procedure, abridged:
as §2

The test system of assay [14] is Staphylococcus aureus. Briefly: Antimicrobial activity against methicillin-susceptible Staphylococcus aureus after 24 hrs by broth microdilution method. In a few lines: as §1
The test system of assay [15] is Streptococcus pneumoniae. Briefly: Antimicrobial activity against Streptococcus pneumoniae 1629 after 24 hrs by broth microdilution method. Particulars: Streptococcus pneumoniae, 1629, 24 h. In a few lines:
as §1

The subject of the next assay is Enterococcus faecium. The assay can be described thus: Antimicrobial activity against Enterococcus faecium X7501 after 24 hrs by broth microdilution method. The following applies: X7501, 24 h. In a few lines: as §1
Assay [16] relates to Streptococcus pyogenes. Briefly: Antimicrobial activity against Streptococcus pyogenes 1307006P after 24 hrs by broth microdilution method. The procedure, abridged: as §1
Assay [17] concerns Streptococcus pneumoniae. Briefly: Antimicrobial activity against Streptococcus pneumoniae ERY2 after 24 hrs by broth microdilution method. The following applies: ERY2, 24 h. In a few lines: as §1

Converted amounts (≈) assume the structure as drawn.

`C=C1C[C@@H](C(=O)Nc2ccc(F)cn2)N(C(=O)[C@H](CCCC)CN(O)C=O)C1`: the MIC in [1] was 0.25 mg/L (≈ 0.637 µM); against Streptococcus pyogenes [2], 4 mg/L (≈ 10.2 µM); in the assay with Escherichia coli [3], greater than 64 mg/L; with Escherichia coli [4], 32 mg/L (≈ 81.5 µM); against Haemophilus influenzae [5], 16 mg/L (≈ 40.8 µM); against Streptococcus pneumoniae [6], 4 mg/L (≈ 10.2 µM). Also, the MIC in the assay on Staphylococcus aureus [7] was 0.5 mg/L (≈ 1.27 µM); against Haemophilus influenzae [8] it was 0.5 mg/L (≈ 1.27 µM); in the assay with Escherichia coli [9], greater than 64 mg/L; in the assay on Staphylococcus aureus [10], 0.5 mg/L (≈ 1.27 µM); in the assay with Haemophilus influenzae [11], 16 mg/L (≈ 40.8 µM); with Staphylococcus aureus [12], 0.125 mg/L (≈ 0.319 µM). The MIC against Moraxella catarrhalis is 0.25 mg/L (≈ 0.637 µM); in the assay on Enterococcus faecalis, 32 mg/L (≈ 81.5 µM); in the assay with Staphylococcus aureus [13] it was 4 mg/L (≈ 10.2 µM); in the assay on Staphylococcus aureus [14], 1 mg/L (≈ 2.55 µM); with Streptococcus pneumoniae [15], 16 mg/L (≈ 40.8 µM); in the assay with Enterococcus faecium, 4 mg/L (≈ 10.2 µM). For the same compound, the MIC against Streptococcus pyogenes [16] worked out at 4 mg/L (≈ 10.2 µM); against Streptococcus pneumoniae [17], 8 mg/L (≈ 20.4 µM).

Turning to `O=CN(O)C[C@@H](CC1CCCC1)C(=O)N1CC=C[C@H]1C(=O)Nc1ccccc1`, the MIC in assay [1] turned out to be 0.5 mg/L (≈ 1.3 µM); with Streptococcus pyogenes [2] it was 0.5 mg/L (≈ 1.3 µM); in the assay with Escherichia coli [3], 64 mg/L (≈ 166 µM); against Escherichia coli [4], 32 mg/L (≈ 83 µM); against Haemophilus influenzae [5], 2 mg/L (≈ 5.19 µM); against Streptococcus pneumoniae [6] it was 0.5 mg/L (≈ 1.3 µM). Moreover, the MIC in the assay on Staphylococcus aureus [7] is 0.125 mg/L (≈ 0.324 µM); in the assay with Haemophilus influenzae [8] it was no more than 0.06 mg/L; with Escherichia coli [9], 32 mg/L (≈ 83 µM); in the assay on Staphylococcus aureus [10] it was 4 mg/L (≈ 10.4 µM); against Haemophilus influenzae [11] it was 2 mg/L (≈ 5.19 µM); against Staphylococcus aureus [12], 1 mg/L (≈ 2.59 µM). The MIC with Moraxella catarrhalis is no more than 0.06 mg/L; against Enterococcus faecalis it was greater than 64 mg/L; against Staphylococcus aureus [13] it was 1 mg/L (≈ 2.59 µM); in the assay on Staphylococcus aureus [14], 4 mg/L (≈ 10.4 µM); against Streptococcus pneumoniae [15] it was 2 mg/L (≈ 5.19 µM); in the assay with Enterococcus faecium, 1 mg/L (≈ 2.59 µM). Moreover, the MIC with Streptococcus pyogenes [16] stood at 0.25 mg/L (≈ 0.649 µM); in the assay on Streptococcus pneumoniae [17], 1 mg/L (≈ 2.59 µM).

For `O=CN(O)C[C@@H](CC1CCCC1)C(=O)N1CC=C[C@H]1C(=O)Nc1ccc(F)cc1`, the MIC amounted to 1 mg/L (≈ 2.48 µM) in assay [1]; 0.25 mg/L (≈ 0.62 µM) with Streptococcus pyogenes [2]; 32 mg/L (≈ 79.3 µM) against Escherichia coli [3]; 32 mg/L (≈ 79.3 µM) in the assay with Escherichia coli [4]; 2 mg/L (≈ 4.96 µM) in the assay on Haemophilus influenzae [5]; 0.5 mg/L (≈ 1.24 µM) against Streptococcus pneumoniae [6]. Moreover, the MIC against Staphylococcus aureus [7] is 0.125 mg/L (≈ 0.31 µM); in the assay on Haemophilus influenzae [8], no more than 0.06 mg/L; in the assay with Escherichia coli [9], 64 mg/L (≈ 159 µM); in the assay on Staphylococcus aureus [10], 0.25 mg/L (≈ 0.62 µM); against Haemophilus influenzae [11], 2 mg/L (≈ 4.96 µM); with Staphylococcus aureus [12], 0.25 mg/L (≈ 0.62 µM). For the same compound, the MIC against Moraxella catarrhalis was no more than 0.06 mg/L; against Enterococcus faecalis, 2 mg/L (≈ 4.96 µM); in the assay with Staphylococcus aureus [13], 1 mg/L (≈ 2.48 µM); in the assay with Staphylococcus aureus [14], 0.5 mg/L (≈ 1.24 µM); in the assay with Streptococcus pneumoniae [15], 1 mg/L (≈ 2.48 µM); with Enterococcus faecium, 1 mg/L (≈ 2.48 µM). The MIC with Streptococcus pyogenes [16] was found to be 0.25 mg/L (≈ 0.62 µM); in the assay on Streptococcus pneumoniae [17] it was 1 mg/L (≈ 2.48 µM).

The record behind these values is ChEMBL document CHEMBL3352487, “Synthesis, antibacterial activity, and biological evaluation of formyl hydroxyamino derivatives as novel potent peptide deformylase inhibitors against drug-resistant bacteria” (Eur J Med Chem, 2014).
